Test results: publication PMC3155308 (The EMBO Journal, 2011)
Where no end group is shown, it is not given here.

Key:
[1] = test system: myosin-X MyTH4–FERM cassette / microtubules; assay: Competition microtubule co-sedimentation of MyTH4–FERM cassette; format: binding, human; details: Myo-X 4 μM; integrin β5 peptide 0, 4, 20 and 40 μM; three independent measurements
[2] = test system: myosin-X MyTH4–FERM cassette; assay: Pull-down with GST-fused integrin β5 cytoplasmic tail; format: binding, human; details: GST-fused integrin β5 (743–799), Myo-X 10 μM
Summary of the method: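 MyTH4–FERM cassette (10 μM) was pulled down on glutathione-Sepharose at 4°C by GST-fused human integrin β5 cytoplasmic tail (743–799), with DCC P3 peptide at 0, 10, 50 or 100 μM. Eluates were run on SDS–PAGE. Bound cassette was expressed relative to the no-DCC sample, from three independent measurements.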

interference with microtubule binding by integrin β5 [1]: interfere with microtubule binding
binding of integrin β5 cytoplasmic peptide [2]: showed binding
Substance: integrin β5 cytoplasmic peptide: integrin β5 cytoplasmic tail (residues 743–799) ({GST}-KLLVTIHDRREFAKFQSERSRARYEMASNPLYRKPISTHTVDFTFNKFNKSYNGTVD; not fully specified)
